From PubChem BioAssay
A selection: hits, their analogues and other compounds. The true share with any hit is near 2.4%.
STAT3 act – increases IL-6 driven STAT3 reporter signal; U3A cells, IL-6 STAT3-luciferase reporter, luminescence; 100% = signal with IL-6 EC80 alone; activation (% of control), % at 5.6 µM; 190,000 compounds, 0.91% hits; AID 871;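 active means activation above the screen-wide mean of compound activation plus 3 SD, cut at about 130% in these data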;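 further: 0% = background luminescence of wells with medium and substrate only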
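Test system: Human STAT1-deficient U3A cells with stable STAT3-luciferase reporter | Also added: Interleukin-6, 33 ng/mL | Timing: Compound pre-incubation 1 h before IL-6, then 6 h stimulation at 37 °C | Technique: Luciferase reporter luminescence | Read-out: Percent of IL-6-only median luminescence | Benchmarks: IL-6-only wells as 100% reference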
STAT1 inh – reduces IFN-gamma driven STAT1 reporter signal; NIH 3T3 STAT1-luciferase reporter, luminescence; 200,000 compounds, 0.35% hits; inhibition, % at 5.5 µM;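 active means inhibition above a set limit, the mean inhibition across all tested compounds plus 3 SD, cut at about 34% in these data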;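 further: 0% = IFN-gamma with DMSO and 100% = IFN-gamma with 300 µM nifuroxazide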
MT stabilize HCS – microtubule stabilizers in HeLa cells; HeLa tubulin immunostaining HCS, 24 h; share of cells brighter than vehicle mean+2SD; % tubulin-high responders, % at 10 µM; 200,000 compounds, 0.83% hits; AID 2205;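 active means plate Z-score above 3 for both tubulin-high and condensed-nucleus cell shares, with cell loss under 80%, at 10 µM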;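 further: anti alpha tubulin signal scored within the nucleus-defined area of each cell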
STAT3 inh – inhibitors of IL-6 induced STAT3 signaling | AID 862 | 190,000 compounds, 0.89% hits | U3A cells, IL-6 STAT3-luciferase reporter, luminescence; host cell line lacks STAT1 | inhibition, % at 5.5 µM;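 active means inhibition above the mean inhibition across all screened compounds plus 3 SD, cut at about 44% in these data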;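 further: 0% = DMSO only wells and 100% = 100 µM nifuroxazide control wells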
bCat nuc transl – beta-catenin nuclear translocation modulation; HeLa beta-catenin nuclear translocation, immunofluorescence imaging; nuclear translocation activity, % at 5 µM; 190,000 compounds, 0.3% hits; AID 1665;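 active means nuclear translocation activity above 50% at 5 µM, with a well cell count of 50 or more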;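 further: per-cell ratio of nuclear to cytoplasmic median beta-catenin stain intensity; plate controls were DMSO negative control for no effect and GSK-3 inhibitor IX positive control for full effect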
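Test system: human HeLa cell line; Doses: 5 µM primary, 0.02–20 µM confirmation; Incubation: 24 h compound exposure, 37°C; Detection: beta-catenin immunofluorescence imaging with DAPI; Read-out: beta-catenin nuclear/cytoplasmic ratio, % activation.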
* = called active by the depositor.

Results for c1ccc2c(-c3nc(-c4ccncc4)no3)cccc2c1 ?
STAT3 act: 135.7*; STAT1 inh: -31.5; MT stabilize HCS: 1.5; STAT3 inh: -37.2; bCat nuc transl: 6.4

Results for CCC1=Nc2cc(C(=O)NCCCOC(C)C)ccc2Sc2ccccc21 ?
STAT3 act: 98.6; STAT1 inh: -0.6; MT stabilize HCS: 5.4; STAT3 inh: 7.3

What do the screens show for `CC1Nc2nc(N(C)C)[nH]c(=O)c2NC1C` (stereo unspecified)?
STAT3 act: 105.9; STAT1 inh: -9.6; MT stabilize HCS: 3.2; STAT3 inh: -6.5

How did C/C(=N\NC(N)=S)C1C2C3CC4C5CC(C42)C1C53 (stereo unspecified) do in these assays?
STAT3 act: 96.5; STAT1 inh: -19.5; MT stabilize HCS: 7.4*; STAT3 inh: 5.8; bCat nuc transl: 0.0

What do the screens show for `COc1ccc(NC(=O)CCC(=O)c2cccs2)cc1S(=O)(=O)Nc1ccc(Cl)cc1`?
STAT3 act: 98.7; STAT1 inh: 3.1; MT stabilize HCS: 17.4*; STAT3 inh: -2.8; bCat nuc transl: 20.1

How did COc1cc(/C=N/NC(=S)Nc2cccc(C(=O)O)c2)ccc1O do in these assays?
STAT3 act: 16.3; STAT1 inh: 70.8*; MT stabilize HCS: 2.5; STAT3 inh: 96.9*; bCat nuc transl: -1.8

Results for COC(=O)c1ccc(Nc2cc(C)nc3ccc(C)cc23)cc1 ?
bCat nuc transl: 62.4*

Results for CS(=O)(=O)Nc1cccc(C2=NN(S(C)(=O)=O)C(c3ccc4c(c3)OCO4)C2)c1 (stereo unspecified) ?
STAT3 act: 112.6; STAT1 inh: -28.1; MT stabilize HCS: 17.0*; STAT3 inh: -12.2; bCat nuc transl: -0.3

Results for O=C(O)c1cnn(-c2nc(-c3ccc(F)cc3)cs2)c1C(F)(F)F ?
STAT3 act: 125.3; STAT1 inh: -21.6; MT stabilize HCS: 1.8; STAT3 inh: -17.4; bCat nuc transl: -1.5

What do the screens show for `CC(=O)Nc1cc2ccccc2oc1=O`?
STAT3 act: 98.2; STAT1 inh: -9.8; MT stabilize HCS: 1.2; STAT3 inh: 3.6; bCat nuc transl: 0.7

Results for Cc1cc2nc(-c3ccc(NC(=O)C(C)C)cc3)oc2cc1C ?
STAT3 act: 95.5; STAT1 inh: -86.3; MT stabilize HCS: 0.4; STAT3 inh: 4.8; bCat nuc transl: 0.1

What do the screens show for `COc1ccc(OC)c(C(=O)c2ccc(C(=O)c3cc(OC)ccc3OC)cc2)c1`?
STAT3 act: 104.4; STAT1 inh: 0.8; MT stabilize HCS: 2.5; STAT3 inh: -3.8; bCat nuc transl: -1.4

How did Cc1ccnc(NC(=O)/C=C/c2cccs2)c1 do in these assays?
STAT3 act: 74.8; STAT1 inh: -40.3; MT stabilize HCS: 14.2*; STAT3 inh: 28.8; bCat nuc transl: 2.3

What do the screens show for `CCOC(=O)C1CCCN(S(=O)(=O)c2cc(OCC(=O)NC3CCCCC3)c(C)cc2Cl)C1` (stereo unspecified)?
STAT3 act: 87.0; STAT1 inh: 0.2; MT stabilize HCS: 3.8; STAT3 inh: 18.6

How did O=C(c1ccc(Br)cc1)c1cc([N+](=O)[O-])ccc1N1CCCCC1 do in these assays?
STAT3 act: 116.3; STAT1 inh: -2.6; MT stabilize HCS: 17.2*; STAT3 inh: -7.1; bCat nuc transl: 62.9*

How did O=C(CSc1ccsc1[N+](=O)[O-])NCc1ccccc1 do in these assays?
STAT3 act: 134.6*; STAT1 inh: -13.0; MT stabilize HCS: 1.9; STAT3 inh: -39.3; bCat nuc transl: 2.5

What do the screens show for `CCOC(=O)CSC1=C(C#N)C(c2ccc(C)s2)CC(=O)N1` (stereo unspecified)?
STAT3 act: 93.2; STAT1 inh: 1.8; MT stabilize HCS: 30.8*; STAT3 inh: 13.2; bCat nuc transl: 43.1

How did O=C(/C=C/Nc1cccc(F)c1)c1ccco1 do in these assays?
STAT3 act: 105.8; STAT1 inh: -51.1; MT stabilize HCS: 1.5; STAT3 inh: -5.8

How did CC1(C)CC(=O)C2=C(C1)N(c1cccnc1)C(N)=C(C#N)C2c1cccs1 (stereo unspecified) do in these assays?
STAT3 act: 100.2; STAT1 inh: 1.0; MT stabilize HCS: 3.0; STAT3 inh: 3.7; bCat nuc transl: 0.7

How did CCOc1ccc(C2c3[nH]c4ccccc4c3CCN2CCCn2cccn2)cc1 (stereo unspecified) do in these assays?
STAT3 act: 134.4*; STAT1 inh: 1.9; MT stabilize HCS: 3.5; STAT3 inh: -31.9; bCat nuc transl: 2.3

How did COc1cc(C2Nc3ccccc3C(=O)N2c2ccccc2)ccc1O (stereo unspecified) do in these assays?
STAT3 act: 133.0*; STAT1 inh: -17.0; MT stabilize HCS: 1.2; STAT3 inh: -37.9; bCat nuc transl: -2.9

How did COc1ccc(-c2nn(-c3ccccc3)cc2/C=N/NC(=O)c2ccc(Br)o2)cc1 do in these assays?
STAT3 act: 69.4; STAT1 inh: 0.1; MT stabilize HCS: 3.0; STAT3 inh: 45.1*; bCat nuc transl: 1.4

What do the screens show for `N#CC1=C(SCC(=O)Nc2ccccc2)NC(=O)CC1c1ccco1` (stereo unspecified)?
STAT3 act: 96.6; STAT1 inh: -14.7; MT stabilize HCS: 50.0*; STAT3 inh: 7.8

What do the screens show for `C(=N\Nc1ccc2ccccc2n1)/c1ccc2c(c1)OCCO2`?
STAT3 act: 13.4; STAT1 inh: 88.8*; MT stabilize HCS: 2.5; STAT3 inh: 108.0*; bCat nuc transl: -2.9

How did Cn1cccc1/C=C1\SC(=Nc2ccc(O)cc2)NC1=O do in these assays?
bCat nuc transl: 82.7*

What do the screens show for `S=C(NCCc1ccccn1)Nc1ccc(Cl)cc1Cl`?
STAT3 act: 90.1; STAT1 inh: 3.5; MT stabilize HCS: 4.4; STAT3 inh: 17.0; bCat nuc transl: -0.7

How did Cn1c(CN2CCCC2)nc2cc(NC(=O)c3ccc(Cl)cc3)ccc21 do in these assays?
STAT3 act: 89.4; STAT1 inh: -51.6; MT stabilize HCS: 3.0; STAT3 inh: 22.1; bCat nuc transl: -1.4

How did CNC(=S)N/N=C(\C)c1ccc(C)c(C)c1 do in these assays?
STAT3 act: 92.3; STAT1 inh: 1.5; MT stabilize HCS: 13.3; STAT3 inh: 11.8

What do the screens show for `CCCOc1c(OC)cccc1C1CC(=O)Nc2cc3c(cc21)OCCO3` (stereo unspecified)?
STAT3 act: 90.1; STAT1 inh: 3.2; MT stabilize HCS: 50.7*; STAT3 inh: 20.1

What do the screens show for `COc1ccc(C(=O)c2ccc(N(C)C)cc2)c(OC)c1`?
STAT3 act: 97.2; STAT1 inh: -16.7; MT stabilize HCS: 24.4; STAT3 inh: 7.9; bCat nuc transl: 95.5*

How did Cc1ccc(-c2nc(N)n(C(=O)Cc3ccccc3)n2)cc1 do in these assays?
STAT3 act: 97.9; STAT1 inh: 2.4; MT stabilize HCS: 1.5; STAT3 inh: 2.0; bCat nuc transl: -0.3

Results for O=C(COc1ccc(C(=O)c2ccccc2)cc1)NCc1ccc(F)cc1 ?
STAT3 act: 102.5; STAT1 inh: 4.5; MT stabilize HCS: 9.7*; STAT3 inh: -4.5; bCat nuc transl: 158.1*
